Measured values reported in the array DNA melting data of Ke et al. (doi:10.1101/2024.01.08.574731).

Experiments:
[1] = folding enthalpy; higher = less favourable; fluorescence melt of hairpins on a sequencing array, two-state fit; details: sodium 0.088 M
In short: (§1)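 Melting temperature and folding enthalpy were derived from bootstrapped two-state fits. The fitted temperatures were raised by 9.35 °C to agree with UV melts, and four replicates were combined by inverse variance. The underlying data were Cy3 fluorescence images of library hairpins, with annealed Cy3 and quencher oligos, on a sequenced MiSeq flow cell in 50 mM Na-HEPES pH 8.0, 25 mM NaCl, taken in 2.5 °C steps up to 60 °C, normalised to pre-quench Cy3 and to control constructs.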

[2] = melting temperature; fluorescence melt of hairpins on a sequencing array, two-state fit, raised by 9.35 °C to match UV melts; details: sodium 0.088 M
In short: as §1

Sequence | folding enthalpy [1] [kcal/mol] | Tm [2] [°C]
GCCGTACGAAAGTAGGGC (((.(((....))).))) | -40.8 | 60.1
GCCGTACGAAAGTATGGC (((.(((....))).))) | -42.8 | 61.4
GCCGTATCGAAAGATGGC (((..(((....)))))) | -9.59 | 47.4
GCCGTCCGAAAGGAAGGC (((.(((....))).))) | -36.4 | 67
GCCGTCGAAAGACACGGC ((((((....)))..))) | -27.5 | 54.6
GCCGTCGAAAGACGCGGC ((((((....)))..))) | -15 | 61.3
GCCGTGCGAAAGCAATGC ((..(((....)))..)) | -11.2 | 39.2
GCCGTGCGAAAGCAGAGC ((..(((....)))..)) | -13.5 | 51.9
GCCGTGCGAAAGCAGGC (((.(((....)))))) | -23.7 | 68.2
GCCGTGCGAAAGCCCAGC ((.(.((....)).).)) | -10.3 | 29.4
GCCGTGCGAAAGCCCTGC ((.(.((....)).).)) | -9.62 | 30.3
GCCGTGCGAAAGCCGGGC (((..((....))..))) | -15.1 | 65.3
GCCGTGCGAAAGCGCCGC ((.(.((....)).).)) | -14.4 | 50
GCCGTGGGAAACCGTGGC (((..((....))..))) | -28.2 | 47.4
GCCGTTGGAAACAACAGC ((.((((....)))).)) | -18.7 | 41.6
GCCTAACGAAAGTTTGGC (((.(((....))).))) | -50.4 | 54.2
GCCTAAGAAATTAGGC ((((((....)))))) | -28.8 | 52.5
GCCTAAGGAAACTTAGAC (.(((((....))))).) | -19.8 | 27.8
GCCTACACGAAAGTGGGC (((..(((....)))))) | -22.2 | 50.5
GCCTACCGAAAGGTGGC (((.(((....)))))) | -25.4 | 57
GCCTACCGAAAGGTGGGC (((.(((....))).))) | -38.6 | 69.1
GCCTACGAAAGTAGTGGC ((((((....)))..))) | -24.3 | 48.4
GCCTACGAAAGTATGGGC ((((((....)))..))) | -34.8 | 46.5

Sequence | folding enthalpy [1] [kcal/mol] | Tm [2] [°C]
GCCTACGGAAACGCAGGC ((((.((....)).)))) | -27.6 | 52.6
GCCTAGCGAAAGCGAAGC ((.(.((....)).).)) | -16.1 | 41.9
GCCTAGCGAAAGCGACGC ((.(.((....)).).)) | -15.3 | 47.8
GCCTAGCGAAAGCTCAGC ((..(((....)))..)) | -14.6 | 34.7
GCCTAGCGAAAGCTGAGC ((..(((....)))..)) | -10.7 | 48.8
GCCTAGCGAAAGCTGCGC ((..(((....)))..)) | -17.6 | 49.6
GCCTAGCGAAAGCTGTGC ((..(((....)))..)) | -13 | 41.2
GCCTAGGGAAACCTGGGC (((.(((....))).))) | -38.3 | 55.1
GCCTATACGAAAGTAGGC (((..(((....)))))) | -28.6 | 48.3
GCCTATGGAAACACAGGC ((((.((....)).)))) | -31.7 | 40
GCCTATGGAAACATGGGC (((.(((....))).))) | -46.6 | 51.7
GCCTCCGAAAGGATAGGC ((((((....)))..))) | -37.1 | 53.2
GCCTCCGCGAAAGCGGGC (((..(((....)))))) | -5.39 | 52.2
GCCTCGCGAAAGCACGGC (((..((....))..))) | -22.5 | 54.1
GCCTCGCGAAAGCCGGGC (((..((....))..))) | -22.5 | 55.8
GCCTCGCGAAAGCGCGGC (((.(((....))).))) | -40.8 | 61.3
GCCTCGCGAAAGCGCTGC ((..(((....)))..)) | -10.4 | 38.5
GCCTCGCGAAAGCTATGC ((.(.((....)).).)) | -4.77 | 15.9
GCCTCGGGAAACTGAGGC (((((.(....).))))) | -37.1 | 59.4
GCCTCGTCGAAAGACGGC (((..(((....)))))) | -8.04 | 49.6
GCCTCTCGAAAGAGCGGC (((.(((....))).))) | -37 | 53.4
GCCTCTGGAAACGGAGGC (((((.(....).))))) | -40.7 | 57.5
